In ChEMBL document CHEMBL4840303, “Design, synthesis, biological evaluation and pharmacophore model analysis of novel tetrahydropyrrolo[3,4-c]pyrazol derivatives as potential TRKs inhibitors” (Eur J Med Chem, 2021):

What was measured:
[1] = test system: KM12; test: Induction of apoptosis in human KM12 cells assessed as late apoptotic cells at 250 nM measured after 48 hrs by AnnexinV-FITC/PI staining based flowcytometry assay relative to control; assay type: functional
Procedure, shortened: (§1)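 They were detached with trypsin, washed twice in PBS, and 10^5 cells were suspended in Annexin V binding buffer. Cells were stained with FITC-Annexin V and PI for 10 min at room temperature in the dark, diluted with PBS and analysed by flow cytometry.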

[2] = test system: KM12; test: Induction of apoptosis in human KM12 cells assessed as viable cells at 250 nM measured after 48 hrs by AnnexinV-FITC/PI staining based flowcytometry assay relative to control; assay type: functional; settings: read-out: Activity
Procedure, shortened: (§2)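 10^5 cells in Annexin V binding buffer stained with FITC-Annexin V and PI for 10 min at room temperature in the dark, diluted with PBS and analysed by flow cytometry (FITC 494/518 nm, PI 535/617 nm).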

[3] = target: High affinity nerve growth factor receptor (Homo sapiens, UniProt P04629); test: Inhibition of N-terminal GST-tagged human TRKA (436 to 790 residues) expressed in baculovirus infected Sf21 cells using TK as substrate in presence of ATP measured after 30 mins by HTRF assay
[4] = test system: KM12; test: Cell cycle arrest in human KM12 cells assessed as accumulation of cells at less G1 phase at 500 nM measured after 48 hrs by AnnexinV-FITC/PI staining based flowcytometry method relative to control; assay type: functional
[5] = target: Fibroblast growth factor receptor 1 (Homo sapiens) (UniProt P11362); test: Inhibition of recombinant His-tagged human FGFR1 expressed in baculovirus expression system at 1 uM measured by select screen assay relative to control
Chain of Fibroblast growth factor receptor 1 (Homo sapiens) (P11362 22-822 limits assumed): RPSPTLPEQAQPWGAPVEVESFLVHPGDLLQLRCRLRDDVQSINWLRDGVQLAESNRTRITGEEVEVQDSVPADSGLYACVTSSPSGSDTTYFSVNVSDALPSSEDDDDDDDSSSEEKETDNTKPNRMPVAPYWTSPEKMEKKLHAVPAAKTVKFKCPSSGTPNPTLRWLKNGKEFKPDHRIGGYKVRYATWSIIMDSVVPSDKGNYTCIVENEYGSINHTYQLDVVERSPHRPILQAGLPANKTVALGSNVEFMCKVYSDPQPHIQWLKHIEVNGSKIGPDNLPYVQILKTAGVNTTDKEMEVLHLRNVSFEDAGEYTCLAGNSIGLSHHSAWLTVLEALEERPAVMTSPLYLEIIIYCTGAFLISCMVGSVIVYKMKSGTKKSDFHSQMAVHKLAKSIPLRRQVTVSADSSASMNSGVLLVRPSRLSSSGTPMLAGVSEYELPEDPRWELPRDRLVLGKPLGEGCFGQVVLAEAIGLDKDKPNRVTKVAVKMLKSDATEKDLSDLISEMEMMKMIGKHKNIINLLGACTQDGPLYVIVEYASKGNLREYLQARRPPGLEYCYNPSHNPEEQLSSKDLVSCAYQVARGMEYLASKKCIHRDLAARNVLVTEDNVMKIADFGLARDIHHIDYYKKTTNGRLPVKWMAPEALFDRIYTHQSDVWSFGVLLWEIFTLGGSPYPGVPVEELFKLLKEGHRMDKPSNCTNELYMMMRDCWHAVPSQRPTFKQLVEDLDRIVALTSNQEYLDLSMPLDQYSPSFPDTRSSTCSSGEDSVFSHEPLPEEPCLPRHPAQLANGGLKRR
Procedure, shortened: (§3)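 Single-concentration profiling at 1.0 µM in a 28-kinase SelectScreen panel; percent inhibition reported.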

[6] = test system: KM12; test: Induction of apoptosis in human KM12 cells assessed as necrotic cells at 500 nM measured after 48 hrs by AnnexinV-FITC/PI staining based flowcytometry assay relative to control; assay type: functional; procedure, shortened: as §2
[7] = MRT in Sprague dawley rat at 1 mg/kg, iv; assay type: ADME, organism-based; settings: in vivo
Procedure, shortened: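 Male-unspecified SD rats, n = 3 per group, single i.v. dose 1 mg/kg or oral 3 mg/kg. Blood drawn into heparin tubes at set times, centrifuged at 4 °C, plasma quantified by LC-MS/MS; noncompartmental parameters fitted.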

[8] = Cmax in Sprague dawley rat at 3 mg/kg, po; assay type: ADME, organism-based; design: route oral, dose 3 mg/kg; settings: in vivo
Procedure, shortened: (§4)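 Blood was collected into heparin tubes at specified time points and centrifuged at once (4 °C, 4000 rpm, 20 min). Plasma levels were quantified by LC-MS/MS. Parameters came from noncompartmental analysis.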

[9] = Stability in human plasma assessed as half life incubated for 0 mins by LC-MS/MS analysis; assay type: ADME, cell-free
Procedure, shortened: (§5)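 Pooled frozen human plasma thawed at 37 °C, centrifuged to remove clots, pH adjusted to 7.4 if required. Spiked to 2 µM final (from 100 µM dosing solution), in duplicate, incubated at 37 °C in a water bath. Sampled at 0, 10, 30, 60 and 120 min, quenched with acetonitrile stop solution containing internal standards, centrifuged, and supernatant analysed by LC-MS/MS for percent remaining.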

[10] = target: Tyrosine-protein kinase JAK2 (Homo sapiens) (UniProt O60674); test: Inhibition of recombinant GST-tagged human JAK2 expressed in baculovirus expression system at 1 uM measured by select screen assay relative to control; procedure, shortened: as §3
Chain of Tyrosine-protein kinase JAK2 (Homo sapiens) (O60674 whole entry): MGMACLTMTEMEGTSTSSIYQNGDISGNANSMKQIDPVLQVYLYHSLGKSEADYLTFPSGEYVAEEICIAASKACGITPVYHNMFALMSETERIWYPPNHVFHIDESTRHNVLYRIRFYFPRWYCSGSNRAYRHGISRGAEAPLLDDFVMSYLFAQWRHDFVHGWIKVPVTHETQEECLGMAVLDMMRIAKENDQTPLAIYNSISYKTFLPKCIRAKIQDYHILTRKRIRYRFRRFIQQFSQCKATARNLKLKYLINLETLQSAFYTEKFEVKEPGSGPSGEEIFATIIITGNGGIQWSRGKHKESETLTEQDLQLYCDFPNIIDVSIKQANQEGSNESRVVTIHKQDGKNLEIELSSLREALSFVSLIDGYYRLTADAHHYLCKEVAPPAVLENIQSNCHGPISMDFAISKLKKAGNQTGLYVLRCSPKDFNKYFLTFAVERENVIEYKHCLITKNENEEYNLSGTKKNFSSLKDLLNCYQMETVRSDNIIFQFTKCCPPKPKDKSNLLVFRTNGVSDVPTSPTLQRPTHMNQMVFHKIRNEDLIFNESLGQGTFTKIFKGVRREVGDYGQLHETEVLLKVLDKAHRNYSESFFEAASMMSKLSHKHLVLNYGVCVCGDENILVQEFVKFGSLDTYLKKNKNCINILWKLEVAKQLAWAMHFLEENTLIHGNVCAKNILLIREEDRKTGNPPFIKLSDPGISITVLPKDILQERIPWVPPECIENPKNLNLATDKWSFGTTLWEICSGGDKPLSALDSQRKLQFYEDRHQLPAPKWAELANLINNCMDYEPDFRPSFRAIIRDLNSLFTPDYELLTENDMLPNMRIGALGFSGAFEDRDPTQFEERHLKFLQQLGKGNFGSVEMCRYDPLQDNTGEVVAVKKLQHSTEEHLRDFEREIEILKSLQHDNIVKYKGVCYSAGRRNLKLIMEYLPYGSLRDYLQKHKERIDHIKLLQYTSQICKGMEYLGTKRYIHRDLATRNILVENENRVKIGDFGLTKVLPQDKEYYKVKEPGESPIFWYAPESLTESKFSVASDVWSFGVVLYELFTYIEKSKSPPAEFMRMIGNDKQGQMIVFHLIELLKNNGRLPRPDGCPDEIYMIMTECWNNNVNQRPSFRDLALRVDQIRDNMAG

[11] = test system: KM12; test: Cell cycle arrest in human KM12 cells assessed as accumulation of cells at less G1 phase at 250 nM measured after 48 hrs by AnnexinV-FITC/PI staining based flowcytometry method relative to control; assay type: functional
[12] = test system: KM12; test: Induction of apoptosis in human KM12 cells assessed as necrotic cells at 250 nM measured after 48 hrs by AnnexinV-FITC/PI staining based flowcytometry assay relative to control; assay type: functional; procedure, shortened: as §2
[13] = test system: KM12; test: Cell cycle arrest in human KM12 cells assessed as accumulation of cells at S phase at 250 nM measured after 48 hrs by AnnexinV-FITC/PI staining based flowcytometry method relative to control; assay type: functional
[14] = test system: KM12; test: Cell cycle arrest in human KM12 cells assessed as accumulation of cells at G2 phase at 62.5 nM measured after 48 hrs by AnnexinV-FITC/PI staining based flowcytometry method relative to control; assay type: functional
[15] = target: AMP-activated protein kinase, AMPK (Homo sapiens) (UniProt P54646+O43741+P54619+Q9UGJ0+Q9Y478+Q13131+Q9UGI9); test: Inhibition of recombinant GST-tagged His-tagged full length human AMPK expressed in baculovirus expression system at 1 uM measured by select screen assay; procedure, shortened: as §3
[16] = AUC (last) in Sprague dawley rat at 3 mg/kg, po; assay type: ADME, organism-based; design: time 0 - last, route oral, dose 3 mg/kg; settings: in vivo; procedure, shortened: as §4
[17] = target: ALK tyrosine kinase receptor (Homo sapiens) (UniProt Q9UM73); test: Inhibition of recombinant GST-tagged human ALK expressed in baculovirus expression system at 1 uM measured by select screen assay relative to control; procedure, shortened: as §3
Chain of ALK tyrosine kinase receptor (Homo sapiens) (Q9UM73 19-1620 limits assumed): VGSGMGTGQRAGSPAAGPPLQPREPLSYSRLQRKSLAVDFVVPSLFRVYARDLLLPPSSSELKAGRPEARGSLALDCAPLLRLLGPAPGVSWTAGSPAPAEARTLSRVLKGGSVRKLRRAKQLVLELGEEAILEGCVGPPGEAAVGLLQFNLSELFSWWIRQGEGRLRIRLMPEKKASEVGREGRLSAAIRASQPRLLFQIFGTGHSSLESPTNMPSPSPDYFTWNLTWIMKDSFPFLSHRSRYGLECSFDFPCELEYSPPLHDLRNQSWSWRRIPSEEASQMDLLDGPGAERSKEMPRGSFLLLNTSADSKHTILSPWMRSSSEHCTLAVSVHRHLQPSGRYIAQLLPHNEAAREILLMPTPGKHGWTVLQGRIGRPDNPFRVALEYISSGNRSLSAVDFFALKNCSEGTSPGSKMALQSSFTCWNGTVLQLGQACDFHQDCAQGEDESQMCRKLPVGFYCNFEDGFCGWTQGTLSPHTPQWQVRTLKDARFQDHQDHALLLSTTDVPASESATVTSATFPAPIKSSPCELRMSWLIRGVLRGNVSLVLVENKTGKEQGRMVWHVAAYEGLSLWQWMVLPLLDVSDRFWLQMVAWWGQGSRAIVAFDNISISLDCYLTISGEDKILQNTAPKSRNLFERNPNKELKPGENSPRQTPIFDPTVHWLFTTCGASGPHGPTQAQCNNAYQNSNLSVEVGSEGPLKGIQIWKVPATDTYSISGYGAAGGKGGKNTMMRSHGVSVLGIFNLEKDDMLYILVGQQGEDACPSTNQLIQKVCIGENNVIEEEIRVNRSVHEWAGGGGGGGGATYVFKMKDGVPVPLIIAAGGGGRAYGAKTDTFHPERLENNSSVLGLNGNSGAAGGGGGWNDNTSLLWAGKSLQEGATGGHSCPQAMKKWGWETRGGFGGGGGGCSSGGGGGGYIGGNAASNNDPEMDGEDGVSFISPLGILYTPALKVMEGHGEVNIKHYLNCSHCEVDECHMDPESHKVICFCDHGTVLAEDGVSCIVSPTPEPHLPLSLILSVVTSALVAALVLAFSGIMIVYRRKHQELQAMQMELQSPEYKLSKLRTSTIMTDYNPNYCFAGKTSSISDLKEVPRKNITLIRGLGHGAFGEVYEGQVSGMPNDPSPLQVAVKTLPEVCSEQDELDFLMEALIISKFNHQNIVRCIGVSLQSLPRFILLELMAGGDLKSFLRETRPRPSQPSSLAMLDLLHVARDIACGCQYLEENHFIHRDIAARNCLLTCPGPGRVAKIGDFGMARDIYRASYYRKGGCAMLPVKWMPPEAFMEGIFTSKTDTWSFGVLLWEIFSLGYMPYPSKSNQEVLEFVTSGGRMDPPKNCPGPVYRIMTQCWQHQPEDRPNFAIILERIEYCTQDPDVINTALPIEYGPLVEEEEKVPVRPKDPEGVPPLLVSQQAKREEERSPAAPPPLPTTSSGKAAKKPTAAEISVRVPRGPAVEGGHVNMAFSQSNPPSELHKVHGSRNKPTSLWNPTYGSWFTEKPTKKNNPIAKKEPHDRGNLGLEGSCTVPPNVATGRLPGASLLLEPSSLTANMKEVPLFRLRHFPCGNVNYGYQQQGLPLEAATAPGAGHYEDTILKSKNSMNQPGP

[18] = Stability in human plasma assessed as compound remaining incubated for 10 mins by LC-MS/MS analysis; assay type: ADME, cell-free; settings: read-out: Stability; procedure, shortened: as §5
[19] = Stability in human liver microsomes assessed as compound remaining in presence of NADPH at 100 uM measured after 60 mins by LC-MS/MS analysis; assay type: ADME, Microsome; settings: read-out: Stability
Procedure, shortened: (§6)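 Human liver microsomes diluted to 0.59 mg/mL working solution in 100 mM potassium phosphate, prewarmed 10 min at 37 °C; compound added from a 100 µM working solution. NADPH (in 10 mM MgCl2) added to one plate, buffer instead in no-cofactor control. Incubated at 37 °C, quenched at 5, 15, 30, 45, 60 min, centrifuged, analysed by LC-MS/MS.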

[20] = test system: KM12; test: Cell cycle arrest in human KM12 cells assessed as accumulation of cells at G1 phase at 62.5 nM measured after 48 hrs by AnnexinV-FITC/PI staining based flowcytometry method relative to control; assay type: functional
[21] = Clearance in Sprague dawley rat at 1 mg/kg, iv; assay type: ADME, organism-based; settings: in vivo; procedure, shortened: as §4
[22] = test system: KM12; test: Cell cycle arrest in human KM12 cells assessed as accumulation of cells at less G1 phase at 1000 nM measured after 48 hrs by AnnexinV-FITC/PI staining based flowcytometry method relative to control; assay type: functional
[23] = test system: KM12; test: Induction of apoptosis in human KM12 cells assessed as early apoptotic cells at 250 nM measured after 48 hrs by AnnexinV-FITC/PI staining based flowcytometry assay relative to control; assay type: functional; procedure, shortened: as §1
[24] = test system: KM12; test: Cell cycle arrest in human KM12 cells assessed as accumulation of cells at G1 phase at 125 nM measured after 48 hrs by AnnexinV-FITC/PI staining based flowcytometry method relative to control; assay type: functional
[25] = test system: KM12; test: Cell cycle arrest in human KM12 cells assessed as accumulation of cells at G1 phase at 1000 nM measured after 48 hrs by AnnexinV-FITC/PI staining based flowcytometry method relative to control; assay type: functional
[26] = Stability in human plasma assessed as compound remaining incubated for 60 mins by LC-MS/MS analysis; assay type: ADME, cell-free; settings: read-out: Stability; procedure, shortened: as §5
[27] = target: Epidermal growth factor receptor (Homo sapiens) (UniProt P00533); test: Inhibition of recombinant GST-tagged human EGFR (668 to 1210) expressed in baculovirus expression system at 1 uM measured by select screen assay relative to control; procedure, shortened: as §3
Chain of Epidermal growth factor receptor (Homo sapiens) (P00533 whole entry): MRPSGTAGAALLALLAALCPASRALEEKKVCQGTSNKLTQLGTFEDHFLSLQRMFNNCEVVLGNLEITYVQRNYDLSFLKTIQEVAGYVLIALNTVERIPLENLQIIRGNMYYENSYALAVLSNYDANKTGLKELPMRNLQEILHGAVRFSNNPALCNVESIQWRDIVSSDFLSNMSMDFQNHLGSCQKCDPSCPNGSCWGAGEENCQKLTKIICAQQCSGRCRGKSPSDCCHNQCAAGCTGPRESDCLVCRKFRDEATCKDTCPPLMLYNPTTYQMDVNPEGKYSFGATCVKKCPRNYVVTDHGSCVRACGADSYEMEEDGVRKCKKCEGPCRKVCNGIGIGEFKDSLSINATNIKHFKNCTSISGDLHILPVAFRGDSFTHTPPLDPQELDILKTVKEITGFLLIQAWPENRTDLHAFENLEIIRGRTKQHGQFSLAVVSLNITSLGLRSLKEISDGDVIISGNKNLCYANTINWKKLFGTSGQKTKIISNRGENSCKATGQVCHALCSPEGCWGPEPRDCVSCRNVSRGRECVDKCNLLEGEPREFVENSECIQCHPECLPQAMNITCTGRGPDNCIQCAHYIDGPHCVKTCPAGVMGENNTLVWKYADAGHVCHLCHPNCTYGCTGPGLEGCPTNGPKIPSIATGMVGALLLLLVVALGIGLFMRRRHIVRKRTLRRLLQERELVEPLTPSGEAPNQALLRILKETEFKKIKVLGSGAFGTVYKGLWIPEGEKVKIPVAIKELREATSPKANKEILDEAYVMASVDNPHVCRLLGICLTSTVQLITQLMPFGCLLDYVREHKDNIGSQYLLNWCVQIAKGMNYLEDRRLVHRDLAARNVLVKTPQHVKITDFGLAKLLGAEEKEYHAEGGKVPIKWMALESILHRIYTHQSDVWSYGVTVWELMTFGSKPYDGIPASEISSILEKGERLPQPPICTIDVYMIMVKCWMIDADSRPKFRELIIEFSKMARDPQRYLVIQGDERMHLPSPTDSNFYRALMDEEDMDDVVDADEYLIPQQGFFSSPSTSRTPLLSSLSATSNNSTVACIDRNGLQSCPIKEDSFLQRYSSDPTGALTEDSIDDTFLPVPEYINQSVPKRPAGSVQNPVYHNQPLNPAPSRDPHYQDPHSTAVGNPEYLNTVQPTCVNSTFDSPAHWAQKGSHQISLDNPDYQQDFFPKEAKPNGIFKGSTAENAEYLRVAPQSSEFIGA

[28] = Stability in human liver microsomes assessed as half life at 100 uM measured after 60 mins by LC-MS/MS analysis; assay type: ADME, Microsome; settings: 1 h; procedure, shortened: as §6

- IC50 [3]: 0.017 µM
- inhibition [5]: 60%
- MRT [7]: 1.85 h
- Cmax [8]: 0.603 µg/mL
- half-life [9]: > 4.82 h
- inhibition [10]: 76%
- inhibition [15]: 53%
- AUC(0-t) [16]: 2.7 µg·h/mL
- inhibition [17]: 82%
- remaining at 10 min [18]: 96.8%
- remaining at 1 h, 100 µM [19]: 22.4%
- clearance [21]: 0.485 L/h/kg
- remaining at 1 h [26]: 99.2%
- inhibition [27]: 4%
- t1/2 [28]: 0.493 h
Structure (SMILES): CN1CCN(c2ccc(C(=O)Nc3n[nH]c4c3CN(Cc3cc(F)cc(F)c3)C4(C)C)cc2)CC1
- Activity [1]: 36.84%
- viability at 0.25 µM [2]: 30.2%
- Activity [4]: 7.65%
- Activity [6]: 0.06%
- Activity [11]: 5.86%
- Activity [12]: 0.04%
- Activity [13]: 8.17%
- Activity [14]: 15.8%
- Activity [20]: 40.3%
- Activity [22]: 7.77%
- Activity [23]: 32.95%
- Activity [24]: 56.6%
- Activity [25]: 72.8%
